Experimental data as given in ChEMBL document CHEMBL4513216, “Probing the Open Global Health Chemical Diversity Library for Multistage-Active Starting Points for Next-Generation Antimalarials” (ACS Infect Dis, 2020).

Test: Toxicity liver stage against HepG2, at 10uM
Assay type: cell-based
Parameters: test concentration 10 uM, cell line HepG2-A16-CD81EGFP
Conditions: human, HepG2-A16-CD81EGFP cells; read-out: INHIBITION
In short: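 Uninfected HepG2-A16-CD81EGFP cells, 3 × 10^3 per well, 1536-well, plated on prespotted compound at 10 μM final, parasite-free screening media added to match infected plates; puromycin 10 μM positive, DMSO 0.5% negative; run in parallel with 48 h PbLuc assay at 37 °C, 5% CO2; viability by CellTiter-Glo luminescence, normalized to controls.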

## CC(=O)N1CC[C@H](c2nc3cc(C)ccc3o2)C1
  cytotoxicity at 10 µM: -4.13%

## Cn1c(C(F)(F)F)nn(CCNC(=O)CCc2ccccc2)c1=O
  cytotoxicity at 10 µM: 10.7%

## CN1CC(c2ccccc2)C2(CCN(C(=O)c3cccn3C)CC2)C1=O (centres undefined)
  cytotoxicity at 10 µM: 3.83%

## COCCN1CCC2(CCCN(c3ncc(F)cn3)C2)C1 (centres undefined)
  cytotoxicity at 10 µM: 4.71%

## Cc1noc([C@@]23CCO[C@@H]2CCN(C(=O)c2cc(C)[nH]c2C)C3)n1
  cytotoxicity at 10 µM: 10.4%

## Cc1nc(NCCN2CCCC2=O)cc(C2CN(C(C)C)CCO2)n1 (centres undefined)
  cytotoxicity at 10 µM: 3.88%

## CCc1cccc2cc(CNCCOC)c(=O)[nH]c12
  cytotoxicity at 10 µM: 1.47%

## Cc1nccn1[C@@H]1CC[C@@H](NC(=O)CCCn2cncn2)[C@H]1O
  cytotoxicity at 10 µM: 6.17%

## CC(C)c1nnc2n1CC(CNCc1ccncc1)CC2 (centres undefined)
  cytotoxicity at 10 µM: -17.5%

## O=C(NCC1CC1)[C@H]1C[C@@H]2CCN(Cc3nccs3)C[C@@H]2O1
  cytotoxicity at 10 µM: -1.7%

## N[C@H]1CN(C(=O)Cc2ccc(CO)cc2)C[C@@H]1C1CC1
  cytotoxicity at 10 µM: -5.68%

## Cc1nn(C)c2ncnc(N3CCCC(OCc4cccnc4)C3)c12 (centres undefined)
  cytotoxicity at 10 µM: 12.8%

## COCCN1CC2(CCCN(C(=O)CCCc3cccs3)C2)CCC1=O (centres undefined)
  cytotoxicity at 10 µM: -8.5%

## CCCN1CCC=C(C2c3nc[nH]c3CCN2C(=O)c2ccco2)C1 (centres undefined)
  cytotoxicity at 10 µM: 1.33%

## COCCN1CCC2(CCC1=O)CN(c1ccnc(SC)n1)CCN2C (centres undefined)
  cytotoxicity at 10 µM: 2.41%

## COc1ccc(N2CCN(CC[C@H](O)c3ccccc3)CC2=O)cc1
  cytotoxicity at 10 µM: 2.41%

## CCCn1cc(-c2cc(-c3cnc(OC)nc3)c(C#N)c(N)n2)c(C)n1
  cytotoxicity at 10 µM: 2.89%

## OC1(CNCc2noc(Cc3ccccc3)n2)CNCCOC1 (centres undefined)
  cytotoxicity at 10 µM: 9.34%

## O=C(NCc1sc2ccccc2c1Cl)c1cc2n(n1)CCNC2
  cytotoxicity at 10 µM: 7.94%

## CC(=O)NCCNCC1(O)CCCN(CCC2CCCCC2)C1=O (centres undefined)
  cytotoxicity at 10 µM: 6.27%

## CSc1ccc(CCN2CCN([C@H]3CCCC[C@@H]3O)CC2)cc1
  cytotoxicity at 10 µM: -3.38%

## CN(C)C(=O)NCC(=O)N(C)Cc1cc(-c2ccccc2)no1
  cytotoxicity at 10 µM: 1.14%

## OCC1COCCN(c2ncccc2C(F)(F)F)C1 (centres undefined)
  cytotoxicity at 10 µM: -9.34%

## CN(C)CCNC(=O)c1cc2n(n1)CCN(C(=O)c1ccc[nH]1)C2
  cytotoxicity at 10 µM: 2.58%

## O=S1(=O)COCCN1Cc1ccc(Cl)c(F)c1
  cytotoxicity at 10 µM: -11.6%

## COc1cccn(CC(=O)N(C)CCOc2cc(C)cc(C)c2)c1=O
  cytotoxicity at 10 µM: -10.6%

## CSc1ncccc1C(=O)N1CCC(c2nc3c(C)cccc3[nH]2)CC1
  cytotoxicity at 10 µM: -20%

## CC(=O)N1CCc2c(nc(-c3ccncc3)nc2N(C)CC(O)CO)C1 (centres undefined)
  cytotoxicity at 10 µM: -13.1%

## COc1c(C2CCCN2C(=O)c2scnc2C)c(C)nn1C (centres undefined)
  cytotoxicity at 10 µM: -1.49%

## Cc1ccc(OCC(=O)N2CCCC(n3nc(C)nc3C)C2)cc1 (centres undefined)
  cytotoxicity at 10 µM: -10.1%

## CCn1cnnc1CNC(=O)N1CCN(c2ccccc2Cl)CC1
  cytotoxicity at 10 µM: -0.502%

## c1cc(CN2CCOC(Cn3cccn3)C2)c2c(c1)OCCO2 (centres undefined)
  cytotoxicity at 10 µM: -2.66%

## CCc1ccc(CNC(=O)NCc2nnc3n2CCC3)s1
  cytotoxicity at 10 µM: 2.12%

## COc1ccc(CN(C)C(=O)NCc2c(C)cc(C)[nH]c2=O)cc1
  cytotoxicity at 10 µM: -1.13%

## CCN(CC)c1ccc(C(=O)N(C)Cc2c(C)noc2C)cn1
  cytotoxicity at 10 µM: -5.38%

## CNC(=O)c1cccc(NC(=O)Cn2nc(-c3cccs3)oc2=O)c1
  cytotoxicity at 10 µM: -8.28%

## O=C(NCCNc1ncccn1)c1ccc(-c2ccco2)[nH]c1=O
  cytotoxicity at 10 µM: -3.29%

## CCN(C(=O)c1ccc(-n2ncc(C#N)c2N)cc1)C1CCCC1
  cytotoxicity at 10 µM: -13%

## Cc1nn(C)c(N(C)C)c1CNC(C)COc1cccc(F)c1 (centres undefined)
  cytotoxicity at 10 µM: -4.96%

## COc1ccc(CNC(C)Cn2cccn2)c(OC)c1OC (centres undefined)
  cytotoxicity at 10 µM: -8.17%

## O=C([C@H]1CN(Cc2ccc(F)cc2)C[C@H]2OCC[C@@H]12)N1CCCO1
  cytotoxicity at 10 µM: 7.77%

## c1ccc(OCc2nnc3n2CCN(Cc2ccco2)C3)nc1
  cytotoxicity at 10 µM: 5.5%

## CCS(=O)(=O)NC[C@]12COC[C@H]1CN(Cc1cccnc1)C2
  cytotoxicity at 10 µM: 5.22%

## CCc1cc(NC2CCC(O)CC2)n2nc(C)c(C)c2n1 (centres undefined)
  cytotoxicity at 10 µM: -6.86%
